Screening results: PubChem BioAssay, several laboratories
Shown are actives, neighbours in structure and some others; about 4.8% of the full set was active somewhere.
HSF1 inhib: HSF1 inhibition; NIH3T3-HGL HSE-luciferase, MG132-induced, luminescence 8 h; hits give low values; activity change, negative = inhibition, % at 7.5 µM (by protocol); actives 0.77% (n = 300,000);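 active = more than half of replicate wells show activity change below -50%, luminescence cut by over half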;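 also: luciferase reports HSF-1 transcriptional activity via heat shock element; 0% = median of DMSO wells and -100% = zero luminescence signal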
GPR7 antag: blocks human GPR7 receptor signaling; P48145; GPR7-expressing cells, fluorescence antagonist assay; inhibition, % at 4.4 µM; actives 1.1% (n = 290,000); AID 1861; in the data active = inhibition above about 16%, passing the limit was not always enough;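 also: cells stimulated with the agonist NPW; 0% = agonist with vehicle and 100% = vehicle without agonist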
Target sequence (P48145 whole entry, looked up): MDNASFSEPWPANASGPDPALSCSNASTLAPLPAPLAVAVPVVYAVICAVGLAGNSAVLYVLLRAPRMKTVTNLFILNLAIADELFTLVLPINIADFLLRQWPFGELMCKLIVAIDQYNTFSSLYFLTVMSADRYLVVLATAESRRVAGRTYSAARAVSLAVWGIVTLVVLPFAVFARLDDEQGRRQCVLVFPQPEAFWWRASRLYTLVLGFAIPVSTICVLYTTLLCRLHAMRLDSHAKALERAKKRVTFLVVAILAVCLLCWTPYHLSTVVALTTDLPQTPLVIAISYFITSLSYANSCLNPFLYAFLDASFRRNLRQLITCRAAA
Jurkat NFkB inh: lowers PMA/ionomycin-induced NF-kB signal in Jurkat cells; PMA/ionomycin-induced NF-kB luciferase reporter, luminescence; inhibition, % at 4 µM; actives 0.53% (n = 330,000); AID 435003; in the data active = inhibition above about 50%
T cruzi repl: T. cruzi replication inhibition; AID 1885; actives 1.4% (n = 300,000); T. cruzi beta-gal in NIH3T3, luminescence, 90 h; inhibition, % (concentration not given with the values);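 active = mean inhibition across valid replicates above about 55%, limit read from the data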;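 also: signal also drops with host cell toxicity which is not excluded here; 0% = plate median of DMSO wells and 100% = zero luminescence signal; higher percent means less beta-gal luminescence so fewer parasites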
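assay system = mouse NIH/3T3 fibroblasts infected with β-gal-expressing T. cruzi Tulahuen C4 | input = 5,000 NIH/3T3 host cells per well | buffer or medium = DMEM plus 2% FBS | timing = 3 h host attachment, then at least 90 h co-culture | measured by = GalScreen luminescence, 60 min | evaluation = luminescence reflecting intracellular parasite burden, expressed as percent inhibition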
697 NFkB inh: inhibitors of the PMA/ionomycin-induced NF-kB reporter in 697 B cells. 697 B-cell NF-kB luciferase reporter, 16 h. actives 0.33% (n = 330,000). inhibition, % at 4 µM; in the data active = inhibition above about 35%
HSF1 activator: increases HSF-1 driven luciferase reporter signal; NIH3T3-HGL HSF-1 luciferase reporter, MG132, 8 h; 100% = twice DMSO control signal; activation, % at 9 µM; actives 1.7% (n = 300,000);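 active = mean replicate activation of at least 50% with a set share of replicates each reaching 50%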;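 also: 0% = median of the neutral control wells and 100% = twice that signal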
An asterisk follows results filed as active; ? = inconclusive; . = no result shown; ! = not active in a repeat.

SMILES	HSF1 inhib	GPR7 antag	Jurkat NFkB inh	T cruzi repl	697 NFkB inh	HSF1 activator
O=C(O)C1CCN(c2ccc(Cl)nn2)CC1	-3	-4	1	-15	-4	14
COC(C(=O)Nc1ccnn1C1CCN(Cc2ccc(CO)o2)CC1)c1ccccc1 (stereo not drawn)	2	-9	10	-13	24	0
CN(C(=O)c1ccc(NC(=O)C2CCN(C(=O)OC(C)(C)C)CC2)cc1)C1CCC1	.	.	8	.	7	.
Cc1ccc(C)c(NC(=S)NC(NC(=O)OCc2ccccc2)C(Cl)(Cl)Cl)c1 (stereo not drawn)	0	0	8	17	-13	11
O=C(Nc1ccc(Cl)cc1)N1CCC(c2ccccc2)C1 (stereo not drawn)	58	-11	-122	13	-153	76*
CCCOc1cc(N(CC)CC)ccc1/C=C(/C#N)c1nc2ccc(C)cc2[nH]1	-2	20	-6	64*	8	-10
CCN(CC)CCN1C(=O)Cn2c(C)c(C)c3cccc1c32	-7	-12	0	69*!	-11	21
O=C(Oc1c(-c2ccccc2Cl)oc2ccccc2c1=O)c1ccc(Cl)cc1	-54*	-11	7	2	7	-65
O=C(N/N=C/C=C/c1ccco1)c1ccccc1Cl	42	-11	6	0	-6	69*
CC1=CN2C(=N)/C(=C\c3cn(CCCOc4ccccc4)c4ccccc34)C(=O)N=C2S1	7	-4	-2	43	-9	18
COc1ccc(-n2ncc(Cl)c(Cl)c2=O)cc1	10	5	28	57*	-5	21
CCCN(CC(=O)Nc1ccc(NC(C)=O)cc1)CC(=O)Nc1ccc(F)c(F)c1F	-3	2	3	1	17	21
O=C(NNC(=O)c1ccc(Cl)c(Cl)c1)c1ccncc1	-1	.	1	-2	10	2
CCOC(=O)c1cccc(C(=O)Nc2nc3ccc(OC)cc3s2)n1	-5	10	-25	0	-78	-5
NC(=O)c1cc(S(=O)(=O)Nc2ccc(OC(F)(F)F)cc2)cs1	3	5	12	-6	0	7
COCCNC(=O)CCc1c(C)nc2c(c(C)nn2-c2ccc(C)cc2)c1C	10	0	-6	-2	4	45
O=C(Nc1cccc([N+](=O)[O-])c1)C1CC(=O)N(C2CCCCC2)C1 (stereo not drawn)	0	-5	6	0	14	7
Cc1[nH]n(-c2ccccc2)c(=O)c1C(c1cccc([N+](=O)[O-])c1)c1c(C)[nH]n(-c2ccccc2)c1=O	22	-9	-1	0	9	17
CCN1CCN(/C=N/c2nc3c(s2)CCCC3)CC1	-55*	5	-5	-15	-59	-60
CN=c1scc(-c2ccccc2F)n1/N=C(\C)c1cccnc1	26	-21	-100	55*	-195	78*
COc1ccc(-c2nc(CN3CCN(Cc4cccc(Cl)c4)CC3)c(C)o2)cc1	-5	-10	3	56*	-25	15
COc1cc(/C=C2/CCc3ccccc3C2=O)cc(OC)c1OC	43	-21	-10	8	-52	73*
CCCCn1c(N)c(N(CC(C)C)C(=O)c2cccc(OCc3ccccc3)c2)c(=O)[nH]c1=O	-1	.	4	15	5	9
Cc1cc(C(=O)NNC(=O)CN2C(=O)NC(C)(c3ccccc3)C2=O)c(C)o1 (stereo not drawn)	-18	.	4	-10	21	-38
COc1ccc(CCN2CCCC(CN(C)C(=O)c3ccoc3C)C2)cc1 (stereo not drawn)	-5	-12	-4	-2	-34	-15
SMILES	HSF1 inhib	GPR7 antag	Jurkat NFkB inh	T cruzi repl	697 NFkB inh	HSF1 activator
CC1=C(C#N)C(NC(=O)c2ccc(Cl)cc2)(C(F)(F)F)C(=O)N1 (stereo not drawn)	-6	-7	-4	-6	6	8
Cc1ccc2cc(C(c3nnnn3C3CCCC3)N(Cc3ccco3)Cc3cccs3)c(=O)[nH]c2c1 (stereo not drawn)	15	-7	2	63*	11	?
Cc1ccc(NC(=O)Cn2cnc3cc([N+](=O)[O-])ccc3c2=O)cc1	-5	-8	-7	52	26	-11
COc1ccc(CC(=O)Oc2cc(C)ccc2C)cc1	-6	18	-15	-12	-7	1
C=CCC1(CC=C)CCCN1C(=O)c1cc(COc2ccccc2SC)on1	4	-8	17	10	-20	7
Cc1cc(C)cc(NC(=O)NCC2CCN(Cc3cc(C)ccc3C)CC2)c1	-2	8	10	13	16	4
CC(=O)c1cccc(NC(=S)NC(=O)c2ccccc2Cl)c1	15	0	-11	2	-8	17
O=C(Cc1cccs1)N/N=C/c1ccco1	-8	-3	2	-18	6	-2
CN(C)CCCN(C(=O)c1ccc(S(=O)(=O)N2CCCCCC2)cc1)c1nc2ccc(F)cc2s1	4	18	-21	28	-45	1
CCOc1ccc(-n2c(C)cc(/C=N/N(C)C)c2C)cc1	3	-12	1	56*	2	27
Cc1ccc2c(c1)N(Cc1ccc3c(c1)OCO3)C(=O)C(C)O2 (stereo not drawn)	8	-4	-5	16	0	27
O=C(NCCCn1ccnc1)c1cccc(Br)c1	-1	-8	-6	-2	2	1
O=c1oc2ccc(Br)cc2cc1-c1nc2ccccc2o1	-10	6	-16	-15	-3	-15
COc1ccc(C2CC(O)(c3ccccc3)Oc3cc(OC)c(OC)c(OC)c32)cc1 (stereo not drawn)	-4	.	5	11	7	4
COc1cc(C(=O)NCCC(C)C)ccc1OCc1ccc(Cl)cc1Cl	4	-6	5	70*	14	34
CS(=O)(=O)N(CC(=O)NCC1CCCO1)c1cc(Cl)ccc1Cl (stereo not drawn)	18	1	-10	.	16	54*
CCOC(=O)c1c(C)[nH]c(C(=O)Cn2nnc(-c3ccccc3Cl)n2)c1C	26	-1	-14	16	-16	61*
O=C(Nc1ccc(-c2nc3ccccc3o2)cc1)c1ccc(N2CCOCC2)c([N+](=O)[O-])c1	-8	-12	5	57*	-114	-1
CCN1CCN(c2ccc(S(=O)(=O)N3CCOCC3)cc2NC(=O)COc2ccc(F)cc2Cl)CC1	7	1	-11	57*	-37	5
O=[N+]([O-])c1cc([N+](=O)[O-])c2c(=Nc3ccccc3)n(-c3ccccc3)n(O)c2c1	22	5	2	58*	0	28
CCC(C)(C)n1nnnc1C(c1ccc(C)cc1)N(Cc1ccco1)Cc1cccs1 (stereo not drawn)	-4	2	-1	55*	-18	-14
